Results as given in ChEMBL document CHEMBL1125831, “Synthesis and quantitative structure-activity relationship analysis of 2-(aryl or heteroaryl)quinolin-4-amines, a new class of anti-HIV-1 agents” (J Med Chem, 1991).

Experiments:
[1] = tested on: Human immunodeficiency virus 1; test: In vitro antiviral activity in Phytohemagglutininin stimulated human PBM cells infected with HIV-1 (strain LAV-1); format: functional, organism-based; conditions: Human immunodeficiency virus 1, PBMC
Method in brief: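 […] human PBM cells stimulated with phytohemagglutinin, then infected with HIV-1 strain LAV-1. Antiviral activity reported as median effective concentration (EC50).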

[2] = In vitro toxicity on uninfected Phytohemagglutininin stimulated human PBM cell; format: cell-based
Method in brief: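 Human PBM cells stimulated with phytohemagglutinin and left uninfected. Cell toxicity reported as minimum toxic concentration (MTC).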

Row | SMILES | EC50 [1] [µM] | MTC [2] [µM]
1 | CCN(CCN(C)C)c1cc(-c2cccs2)nc2ccccc12 | 32.4 | 100
2 | CN(C)CCNc1cc(-c2ccncc2)nc2ccccc12 | 36.9 | 100
3 | CN(C)CCNc1cc(-c2ccccn2)nc2ccccc12 | 1.35 | 100
4 | Nc1cc(-c2ccccn2)nc2ccccc12 | 8.56 | 100
5 | CN(C)CCNc1cc(-c2cccnc2)nc2ccccc12 | 1.51 | > 100
6 | Cc1ccc(-c2cc(NCCN(C)C)c3ccccc3n2)cc1 | 4.47 | 10
7 | CN(C)CCNc1cc(-c2ccc(Cl)cc2)nc2ccccc12 | 100 | –
8 | Nc1cc(-c2cccs2)nc2ccccc12 | 34.3 | 10
9 | CN(C)CCNc1cc(-c2cccs2)nc2ccccc12 | 0.57 | 10
10 | COc1ccc(-c2cc(NCCN(C)C)c3ccccc3n2)cc1 | 10.4 | 10
11 | CN(C)CCNc1cc(-c2ccco2)nc2ccccc12 | 0.91 | > 1
12 | CCN(CCN(C)C)c1cc(-c2ccncc2)nc2ccccc12 | 100 | 100
13 | CN(C)CCNc1cc(-c2ccc(F)cc2)nc2ccccc12 | 13.2 | 100
14 | CN(C)CCNc1cc(-c2ccc(Br)cc2)nc2ccccc12 | 44.2 | 100
15 | CCN(CCN(C)C)c1cc(-c2cccnc2)nc2ccccc12 | 24.2 | 100
16 | CCN(CCN(C)C)c1cc(-c2ccccn2)nc2ccccc12 | 13.2 | –

Second part, led by results:

Row | EC50 [1] [µM] | SMILES | MTC [2] [µM]
17 | 10 | CN(C)CCNc1cc(-c2ccccc2)nc2ccccc12 | 100
18 | 25.7 | Nc1cc(-c2ccccc2)nc2ccccc12 | –
19 | 33.7 | c1cncc(-c2cc(N3CCCC3)c3ccccc3n2)c1 | 100
20 | 26.4 | CC1CCCCN1c1cc(-c2ccccc2)nc2ccccc12 (stereo not given) | 100
21 | 100 | CC(C)(C)Nc1cc(-c2ccccc2)nc2ccccc12 | –
22 | 4.86 | CC1CCCN(c2cc(-c3ccccn3)nc3ccccc23)C1 (stereo not given) | 100
23 | 5.51 | CN1CCN(c2cc(-c3ccccn3)nc3ccccc23)CC1 | –
24 | 15.8 | CN1CCN(c2cc(-c3ccco3)nc3ccccc23)CC1 | –
25 | 4.24 | CC1CCCCN1c1cc(-c2ccccn2)nc2ccccc12 (stereo not given) | 100
26 | 20 | c1cncc(-c2cc(N3CCCCC3)c3ccccc3n2)c1 | 100
27 | 2.81 | c1ccc(-c2cc(N3CCSCC3)c3ccccc3n2)nc1 | –
28 | 4.08 | CC1CCN(c2cc(-c3ccccn3)nc3ccccc23)CC1 | 100
29 | 18.5 | c1ccc(-c2cc(N3CCOCC3)c3ccccc3n2)nc1 | –
30 | 16.7 | CC1CCCN(c2cc(-c3ccccc3)nc3ccccc23)C1 (stereo not given) | 100
31 | 50.6 | CC(C)CNc1cc(-c2ccccc2)nc2ccccc12 | 100
32 | 13.2 | CN1CCN(c2cc(-c3ccccc3)nc3ccccc23)CC1 | 100
33 | 100 | CC(C)Nc1cc(-c2ccccc2)nc2ccccc12 | > 100
34 | 9.07 | CN1CCN(c2cc(-c3cccs3)nc3ccccc23)CC1 | –
35 | 68.2 | CN1CCN(c2cc(-c3ccncc3)nc3ccccc23)CC1 | –
36 | 34.8 | CCN(CCN(C)C)c1cc(-c2ccccc2)nc2ccccc12 | –
37 | 1 | CN1CCN(c2cc(-c3cccnc3)nc3ccccc23)CC1 | > 100
38 | 1 | Nc1cc(-c2cccnc2)nc2ccccc12 | 85.7
